Results from different studies.
Protocols differ between the studies behind these lines.
EGFR: Epidermal growth factor receptor (EGFR, Homo sapiens, UniProt P00533)
EGFR A750P/del747-749: Epidermal growth factor receptor (EGFR, Homo sapiens, UniProt P00533, A750P/del747-749)
EGFR L861Q: Epidermal growth factor receptor (EGFR, Homo sapiens, UniProt P00533, L861Q)
EGFR G719C: Epidermal growth factor receptor (EGFR, Homo sapiens, UniProt P00533, G719C)
EGFR G719S: Epidermal growth factor receptor (EGFR, Homo sapiens, UniProt P00533, G719S)
EGFR del747-752/P753S: Epidermal growth factor receptor (EGFR, Homo sapiens, UniProt P00533, del747-752/P753S)
EGFR L858R/T790M: Epidermal growth factor receptor (EGFR, Homo sapiens, UniProt P00533, L858R/T790M)
EGFR L858R: Epidermal growth factor receptor (EGFR, Homo sapiens, UniProt P00533, L858R)
EGFR T790M: Epidermal growth factor receptor (EGFR, Homo sapiens, UniProt P00533, T790M)

O=C(Nc1c[nH]nc1C(=O)NC1CCNCC1)c1cc(F)cc(F)c1  remaining binding (EGFR; binding; competition with immobilised ligand; 1 µM): 96%
O=C(NCCCN1CCOCC1)c1ccc(Nc2ncc(Cl)c(-c3ccc(Cl)s3)n2)cc1  remaining binding (EGFR A750P/del747-749; binding; competition with immobilised ligand; 1 µM): 72%
CC(C)(O)c1cncc(-c2nc3ccc(F)cc3n2C2CC2)c1  remaining binding (EGFR L861Q; cell-free assay; competition with immobilised ligand; 1 µM): 100%
Cc1cnc(Nc2ccc(C(=O)N3CCC(N4CCCC4)CC3)cc2)nc1-c1cc2ccccc2s1  remaining binding (EGFR G719C; binding; competition with immobilised ligand; 1 µM): 92%
Cc1c(NC(=O)c2cc(C(N)=O)nc3cc(F)ccc23)c(C(F)(F)F)nn1Cc1ccc(C(C)(C)C)cc1  remaining binding (EGFR A750P/del747-749; cell-free assay; competition with immobilised ligand; 1 µM): 100%
Cc1ccc(NC(=O)c2ccc(CN3CCN(C)CC3)cc2)cc1Nc1nccc(-c2cccnc2)n1  remaining binding (EGFR; cell-free assay; competition with immobilised ligand; 0.1 µM): 100%
CN1CCN(c2ccc(Nc3nccc(-c4ccccc4)n3)cc2C(F)(F)F)CC1  remaining binding (EGFR G719S; binding; 10 µM): 98%
CNC(=O)Nc1ccc2c(c1)CC[C@@]21OC(=O)N(CC(=O)N(Cc2ccc(F)cc2)[C@@H](C)C(F)(F)F)C1=O  remaining binding (EGFR del747-752/P753S; cell-free assay; competition with immobilised ligand; 1 µM): 64%
COc1cnc(Nc2cccc(S(N)(=O)=O)c2)nc1N1CCN(c2ccccc2)CC1  remaining binding (EGFR del747-752/P753S; binding; competition with immobilised ligand; 1 µM): 85%
CN(CCCC(F)(F)F)c1nccc(-c2cnn3ncccc23)n1  remaining binding (EGFR L858R/T790M; binding; 1 µM): 100%
O=C(c1ccc(Nc2ncc(Cl)c(-c3cc4ccccc4s3)n2)cc1)N1CCC(N2CCCC2)CC1  remaining binding (EGFR G719S; binding; competition with immobilised ligand; 1 µM): 98%
C[C@@H]1CN(c2ccc3ncc(-c4ccc5[nH]nc(C6CC6)c5c4)n3n2)C[C@H](C)O1  remaining binding (EGFR; binding; competition with immobilised ligand; 0.5 µM): 31%
O=C(NC1CCC1)c1ccc2nc(-c3cccc(NS(=O)(=O)NCCN4CCCCC4)c3)cn2c1  remaining binding (EGFR del747-752/P753S; cell-free assay; competition with immobilised ligand; 10 µM): 100%
Cc1cnn2ncc(-c3ccnc(N(C)C)n3)c2c1  remaining binding (EGFR G719C; binding; 1 µM): 100%
O=C(c1ccc(Nc2nccc(-c3cc4ccccc4s3)n2)cc1)N1CCC(N2CCCC2)CC1  remaining binding (EGFR G719C; binding; competition with immobilised ligand; 1 µM): 93%
c1cncc(-c2cccc(Nc3nccc(NC4CCCCC4)n3)c2)c1  remaining binding (EGFR G719C; binding; competition with immobilised ligand; 10 µM): 70%
COc1ncc2cc3ccccc3nc2c1C#N  remaining binding (EGFR G719S; cell-free assay; competition with immobilised ligand; 5 µM): 95%
COc1cnc(Nc2cccc(S(N)(=O)=O)c2)nc1N1CCN(c2ccccc2)C(=O)C1  remaining binding (EGFR L858R/T790M; binding; competition with immobilised ligand; 1 µM): 72%
O=C(NCCCN1CCOCC1)c1ccc(Nc2nccc(-c3cc4ccccc4s3)n2)cc1  remaining binding (EGFR L858R; binding; competition with immobilised ligand; 1 µM): 88%
CN(C)C(=O)Cn1cc(-c2nc(C3(c4ccc(-c5cnc(N)nc5)cc4)CC3)no2)cn1  remaining binding (EGFR L861Q; cell-free assay; competition with immobilised ligand; 1 µM): 100%
CN1CCN(c2ccc(Nc3nccc(-c4cccc([N+](=O)[O-])c4)n3)cc2C(F)(F)F)CC1  remaining binding (EGFR L861Q; binding; 10 µM): 96%
Cn1cc(Cl)c2c(Oc3c(F)cc(Nc4cc(Cl)nc(N)n4)cc3F)ccnc21  remaining binding (EGFR T790M; cell-free assay; competition with immobilised ligand; 0.1 µM): 88%
CN(c1nccc(-c2cnn3ncccc23)n1)C1CC1  remaining binding (EGFR L858R/T790M; binding; 1 µM): 100%
CS(=O)(=O)NCC[C@H](NC(=O)c1cncc2c1cnn2-c1ccc(F)cc1)c1ccnc(S(C)(=O)=O)c1  remaining binding (EGFR G719S; cell-free assay; competition with immobilised ligand; 1 µM): 75%
COc1ccnn2ncc(-c3ccnc(N(C)C)n3)c12  remaining binding (EGFR L858R; binding; 1 µM): 100%
Nc1ncc2c(n1)-c1c([nH]c3ccc(C#CC4CC4)cc13)CCCC2  remaining binding (EGFR del747-752/P753S; binding; competition with immobilised ligand; 1 µM): 56%
O=C(c1ccc(Nc2ncc(Cl)c(-c3ccc(Cl)s3)n2)cc1)N1CCC(N2CCCC2)CC1  remaining binding (Epidermal growth factor receptor (EGFR, Homo sapiens, UniProt P00533, del752-759); binding; competition with immobilised ligand; 1 µM): 96%
CCN1CCN(Cc2ccc(C(=O)Nc3ccc(C)c(Oc4ccc5c(c4)CC(=O)N5)c3)cc2C(F)(F)F)CC1  remaining binding (EGFR L861Q; binding; competition with immobilised ligand; 1 µM): 77%
CC1CCCN1c1nccc(-c2cnn3ncccc23)n1 (centres unmarked)  remaining binding (EGFR; binding; 1 µM): 100%
O=C(N1CCS(=O)(=O)CC1)N1C[C@H](c2ccc(OC(F)(F)F)cc2)C[C@H](c2nc(C3CC3)no2)C1  remaining binding (EGFR T790M; cell-free assay; competition with immobilised ligand; 1 µM): 100%
N[C@H]1CCN(c2nccc(-c3cnn4ncccc34)n2)C1  remaining binding (Epidermal growth factor receptor (EGFR, Homo sapiens, UniProt P00533, del746-750); binding; 1 µM): 98%
CNC(=O)[C@@H]1CC[C@@H](n2c(-c3ccc4cnccc4c3)nc3ccc(C(=O)NCc4cccc(C(N)=O)c4)cc32)C1  remaining binding (EGFR A750P/del747-749; binding; competition with immobilised ligand; 1 µM): 100%
O=C(NCC1CCOCC1)c1n[nH]cc1NC(=O)c1c(F)cccc1F  remaining binding (EGFR L861Q; binding; competition with immobilised ligand; 1 µM): 100%
CNC(=O)c1ccc(Nc2ncc(C(F)(F)F)c(NCc3nccnc3N(C)S(C)(=O)=O)n2)cc1  remaining binding (EGFR L858R; cell-free assay; competition with immobilised ligand; 0.1 µM): 100%
C[C@H]1CCN(c2nccc(-c3cnn4ncccc34)n2)C1  remaining binding (EGFR G719S; binding; 1 µM): 75%
